Data taken from ChEMBL document CHEMBL1145811, “Synthesis and antibacterial activity of a novel series of acylides: 3-O-(3-pyridyl)acetylerythromycin A derivatives” (J Med Chem, 2003).
Converted amounts (≈) assume the structure as drawn.

Legend:
Format in all cases: functional
Staphylococcus aureus [1] = assay: In vitro minimum inhibitory concentration for antibacterial activity against Staphylococcus aureus SR138 (constitutively MLSb-resistant strain encoded by the erm(A) gene)
Procedure, shortened: (§1)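 Agar dilution MIC determined by the Japan Society of Chemotherapy standard method for aerobic bacteria.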

Streptococcus pneumoniae [2] = assay: In vitro minimum inhibitory concentration for antibacterial activity against Streptococcus pneumoniae 210 (efflux-resistant strain encoded by the mef(A) gene); procedure, shortened: as §1
Streptococcus pneumoniae [3] = assay: In vitro minimum inhibitory concentration for antibacterial activity against erythromycin susceptible strain Streptococcus pneumoniae IID553
Staphylococcus aureus [4] = assay: In vitro minimum inhibitory concentration for antibacterial activity against erythromycin susceptible strain Staphylococcus aureus Smith
Staphylococcus aureus [5] = assay: In vitro minimum inhibitory concentration for antibacterial activity against Staphylococcus aureus B1 (inducibly MLSb-resistant strain encoded by the erm(C) gene); procedure, shortened: as §1
Haemophilus influenzae [6] = assay: In vitro minimum inhibitory concentration for antibacterial activity against Haemophilus influenzae ATCC 43095 (ampicillin-susceptible strain that does not produce beta-lactamase); procedure, shortened: as §1
Streptococcus pneumoniae [7] = assay: In vitro minimum inhibitory concentration for antibacterial activity against erythromycin-susceptible strain Streptococcus pneumoniae IID553
Procedure, shortened: (§2)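 MIC by agar dilution following the Japan Society of Chemotherapy standard method for aerobic bacteria. S. aureus 209P-JC and S. pneumoniae IID553 are erythromycin-susceptible strains.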

Staphylococcus aureus [8] = assay: In vitro minimum inhibitory concentration for antibacterial activity against erythromycin-susceptible strain Staphylococcus aureus […]; procedure, shortened: as §2
Haemophilus influenzae [9] = assay: In vitro minimum inhibitory concentration for antibacterial activity against Haemophilus influenzae ATCC 33533 (ampicillin-resistant strain that produces beta-lactamase); procedure, shortened: as §1
Streptococcus pneumoniae [10] = assay: In vitro minimum inhibitory concentration for antibacterial activity against Streptococcus pneumoniae 211 (MLSb-resistant strain encoded by the erm(B) gene); procedure, shortened: as §1
Mus musculus [11] = assay: Effective dose in vivo, in mouse inoculated intraperitoneally with 1.47*10e3 CFU of erythromycin susceptible strain Streptococcus pneumoniae IID553; settings: ip
Procedure, shortened: (§3)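 Mouse protection test: mice were infected intraperitoneally with erythromycin-susceptible S. aureus Smith or S. pneumoniae IID553. Compounds were given orally 1 h after inoculation.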

Mus musculus [12] = assay: Effective dose in vivo, in mouse inoculated intraperitoneally with 5.80*10e7 CFU of erythromycin susceptible strain Staphylococcus aureus Smith; settings: ip; procedure, shortened: as §3

Row | SMILES | MIC (Staphylococcus aureus [1]) [mg/L] | MIC (Streptococcus pneumoniae [2]) [mg/L] | MIC (Streptococcus pneumoniae [3]) [mg/L] | MIC (Staphylococcus aureus [4]) [mg/L] | MIC (Staphylococcus aureus [5]) [mg/L] | MIC (Haemophilus influenzae [6]) [mg/L] | MIC (Streptococcus pneumoniae [7]) [mg/L] | MIC (Staphylococcus aureus [8]) [mg/L] | MIC (Haemophilus influenzae [9]) [mg/L] | MIC (Streptococcus pneumoniae [10]) [mg/L] | ED50 (Mus musculus [11]) [mg/kg] | ED50 (Mus musculus [12]) [mg/kg]
1 | CC[C@H]1OC(=O)[C@H](C)[C@@H](OC(=O)Cc2ccc([N+](=O)[O-])cc2)[C@H](C)[C@@H](O[C@@H]2O[C@H](C)C[C@H](N(C)C)[C@H]2O)[C@@](C)(OC)C[C@@H](C)C(=O)[C@H](C)[C@@H](O)[C@]1(C)O | > 100 | 0.2 (≈ 0.266 µM) | 0.1 (≈ 0.133 µM) | 0.39 (≈ 0.518 µM) | 0.39 (≈ 0.518 µM) | 50 (≈ 66.4 µM) | 0.2 (≈ 0.266 µM) | 0.2 (≈ 0.266 µM) | 50 (≈ 66.4 µM) | > 100 | 39.1 | –
2 | CC[C@H]1OC(=O)[C@H](C)[C@@H](OC(=O)Cc2cccnc2)[C@H](C)[C@@H](OC2O[C@H](C)C[C@H](N(C)C)[C@H]2O)[C@@](C)(OC)C[C@@H](C)/C(=N\O)[C@H](C)[C@H]2OC(=O)O[C@@]21C (stereo not given in full) | > 100 | 0.1 (≈ 0.133 µM) | 0.025 (≈ 0.0333 µM) | 0.39 (≈ 0.52 µM) | 0.39 (≈ 0.52 µM) | 3.13 (≈ 4.17 µM) | 0.025 (≈ 0.0333 µM) | 0.2 (≈ 0.267 µM) | 6.25 (≈ 8.33 µM) | > 100 | 47.4 | 27.6
3 | CC[C@H]1OC(=O)[C@H](C)[C@@H](OC(=O)Cc2cccnc2)[C@H](C)[C@@H](OC2O[C@H](C)C[C@H](N(C)C)[C@H]2O)[C@@](C)(O)C[C@@H](C)/C(=N\O)[C@H](C)[C@H]2OC(=O)O[C@@]21C (stereo not given in full) | > 100 | 0.1 (≈ 0.136 µM) | 0.025 (≈ 0.034 µM) | 0.2 (≈ 0.272 µM) | 0.39 (≈ 0.53 µM) | 3.13 (≈ 4.25 µM) | 0.025 (≈ 0.034 µM) | 0.39 (≈ 0.53 µM) | 3.13 (≈ 4.25 µM) | > 100 | 142 | 51.6
4 | CC[C@H]1OC(=O)[C@H](C)[C@@H](OC(=O)Cc2cccnc2)[C@H](C)[C@@H](OC2O[C@H](C)C[C@H](N(C)C)[C@H]2O)[C@@](C)(OC)C[C@@H](C)C(=O)[C@H](C)[C@@H](O)[C@]1(C)O (stereo not given in full) | > 100 | 0.39 (≈ 0.55 µM) | 0.2 (≈ 0.282 µM) | 0.78 (≈ 1.1 µM) | 1.56 (≈ 2.2 µM) | 12.5 (≈ 17.6 µM) | 0.39 (≈ 0.55 µM) | 0.78 (≈ 1.1 µM) | 12.5 (≈ 17.6 µM) | > 100 | 40.8 | 9.57
5 | CC[C@H]1OC(=O)[C@H](C)[C@@H](OC(=O)Cc2cccc([N+](=O)[O-])c2)[C@H](C)[C@@H](OC2O[C@H](C)C[C@H](N(C)C)[C@H]2O)[C@@](C)(OC)C[C@@H](C)C(=O)[C@H](C)[C@@H](O)[C@]1(C)O (stereo not given in full) | > 100 | 0.2 (≈ 0.266 µM) | – | – | 0.78 (≈ 1.04 µM) | 25 (≈ 33.2 µM) | 0.1 (≈ 0.133 µM) | 0.2 (≈ 0.266 µM) | 25 (≈ 33.2 µM) | > 100 | – | –
